Blank lines part the entries; values can stand above or below the molecule they belong to. The source made the active and inactive calls. No cut-off for these calls is given here.
Assays:
Assay type in all cases: functional
[1] = test system: MCF7; assay: Growth inhibition of human MCF7 cells after 48 hrs by SRB assay; conditions: MCF7, 48 h
Summary of the method: (§1)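 Cells seeded to stay in exponential growth (MCF-7 and NCI-H460 5.0 × 10³ cells/well, A375-C5 7.5 × 10³ cells/well) and left to adhere overnight. Then 48 h exposure to five serial dilutions (1:2 or 1:3) from DMSO stocks diluted in medium; DMSO vehicle control maximum 0.25%. TCA fixation, SRB staining, Tris solubilisation, absorbance at 492 nm. GI50 taken from dose–response curves as 50% inhibition of net growth. Mean ± SEM of ≥3 independent experiments, in duplicate.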

[2] = Growth inhibition of human A375-C5 cells after 48 hrs by SRB assay; conditions: A375-C5, 48 h; summary of the method: as §1
[3] = test system: MCF7; assay: Induction of apoptosis in human MCF7 cells at 7.1 uM by annexinV-propidium iodide staining-based flow cytometric analysis (reference value: 11.1%)
Summary of the method: (§2)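 MCF-7 handled as for the cell-cycle study: 48 h exposure at the stated concentration, with untreated cells and a highest-level DMSO control. Harvested cells stained with annexin V-FITC/PI per kit instructions. Flow cytometry with ≥20,000 events per sample; apoptosis given as % of total cells. Mean ± SEM of three experiments (DMSO control two); unpaired t-test against untreated cells.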

[4] = test system: NCI-H460; assay: Growth inhibition of human NCI-H460 cells after 48 hrs by SRB assay; conditions: NCI-H460, 48 h; summary of the method: as §1
[5] = test system: MCF7; assay: Cell cycle arrest in human MCF7 cells assessed as accumulation at sub-G1 phase at 7.3 uM after 48 hrs by propidium iodide staining-based flow cytometric analysis relative to control
Summary of the method: (§3)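 MCF-7 plated in 6-well plates (5.0 × 10³ cells/well) and held 24 h at 37 °C. Exponentially growing cells then exposed 48 h at the single concentration stated. Untreated and highest-level DMSO controls included. Fixation in 70% ethanol at 4 °C for ≥12 h, then PBS with 0.1 mg/mL RNase A and 5 µg/mL PI. DNA content by flow cytometry, ≥20,000 events; sub-G1 fraction scored after debris exclusion. Mean ± SEM of three experiments; unpaired t-test versus untreated cells.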

[6] = test system: MCF7; assay: Induction of apoptosis in human MCF7 cells at 7.3 uM by annexinV-propidium iodide staining-based flow cytometric analysis (reference value: 11.1%); summary of the method: as §2
[7] = test system: MCF7; assay: Induction of apoptosis in human MCF7 cells at 10.5 uM by annexinV-propidium iodide staining-based flow cytometric analysis (reference value: 11.1%); summary of the method: as §2
[8] = test system: MCF7; assay: Induction of apoptosis in human MCF7 cells at 8 uM by annexinV-propidium iodide staining-based flow cytometric analysis (reference value: 11.1%); summary of the method: as §2
[9] = test system: MCF7; assay: Cell cycle arrest in human MCF7 cells assessed as accumulation at sub-G1 phase at 8 uM after 48 hrs by propidium iodide staining-based flow cytometric analysis; summary of the method: as §3
[10] = test system: MCF7; assay: Induction of apoptosis in human MCF7 cells at 4.1 uM by annexinV-propidium iodide staining-based flow cytometric analysis (reference value: 11.1%); summary of the method: as §2
[11] = test system: MCF7; assay: Induction of apoptosis in human MCF7 cells at 9.1 uM by annexinV-propidium iodide staining-based flow cytometric analysis (reference value: 11.1%); summary of the method: as §2
[12] = test system: MCF7; assay: Induction of apoptosis in human MCF7 cells at 7.8 uM by annexinV-propidium iodide staining-based flow cytometric analysis (reference value: 11.1%); summary of the method: as §2
[13] = test system: MCF7; assay: Cell cycle arrest in human MCF7 cells assessed as accumulation at sub-G1 phase at 7.8 uM after 48 hrs by propidium iodide staining-based flow cytometric analysis; summary of the method: as §3

Structure (SMILES): CCCc1c(O)ccc(C(=O)/C=C/c2ccccc2Cl)c1O
GI50 [1]: 7.1 µM
GI50 [2]: 14.2 µM
Activity [3]: 14.8%
GI50 [4]: 12.5 µM

Structure (SMILES): COc1ccc(C2CC(=O)c3ccc(O)c(C)c3O2)c(OC)c1 (stereo unspecified)
GI50 [1]: 12.5 µM
GI50 [2]: > 150 µM
GI50 [4]: > 150 µM

Structure (SMILES): CCCc1c(O)ccc(C(=O)/C=C/c2ccc(OCOC)cc2OCOC)c1O
GI50 [1]: 18.2 µM
GI50 [2]: 35 µM
GI50 [4]: 24.3 µM

Structure (SMILES): CCCc1c(O)ccc(C(=O)/C=C/c2ccc(OC)cc2)c1O
GI50 [1]: 13.3 µM
GI50 [2]: 46.3 µM
GI50 [4]: 24.7 µM

Structure (SMILES): COc1cc(OC)c(OC)cc1/C=C/C(=O)c1ccc(O)cc1O
GI50 [1]: 31.8 µM
GI50 [2]: 34.8 µM
GI50 [4]: 60 µM

Structure (SMILES): CCCc1c(O)ccc(C(=O)/C=C/c2cc(OC)c(OC)c(OC)c2)c1O
GI50 [1]: 4.1 µM
GI50 [2]: 8.2 µM
Activity [10]: 14%
GI50 [4]: 8.3 µM

Structure (SMILES): Cc1c(O)ccc(C(=O)/C=C/c2ccc(Cl)cc2)c1O
GI50 [1]: 34.5 µM
GI50 [2]: 41.6 µM
GI50 [4]: 43 µM

Structure (SMILES): COc1cccc2c1C(=O)c1c(O)c3c(c(O)c1C2=O)C[C@@](O)(C(=O)CO)C[C@@H]3O[C@H]1C[C@H](N)[C@H](O)[C@H](C)O1 [DOXORUBICIN]
GI50 [1]: 0.0688 µM
GI50 [2]: 0.0915 µM
GI50 [4]: 0.086 µM

Structure (SMILES): CCCc1c(O)ccc2c1OC(c1cc(OC)c(OC)cc1OC)CC2=O (stereo unspecified)
GI50 [1]: 18.8 µM
GI50 [2]: 32 µM
GI50 [4]: 47 µM

Further molecules by falling GI50 [1], results first:

GI50 [1]: 32.7 µM
GI50 [4]: > 150 µM
Structure (SMILES): COCOc1ccc(/C=C/C(=O)c2ccc(O)c(C)c2O)c(OCOC)c1
GI50 [2]: > 150 µM

GI50 [1]: 19.5 µM
GI50 [4]: 37 µM
Structure (SMILES): COc1ccc(/C=C/C(=O)c2ccc(O)cc2O)c(OC)c1
GI50 [2]: 30.3 µM

GI50 [1]: 19.3 µM
GI50 [4]: 20.3 µM
Structure (SMILES): Cc1c(O)ccc(C(=O)/C=C/c2ccc(C(F)(F)F)cc2)c1O
GI50 [2]: 24.7 µM

GI50 [1]: 10.5 µM
GI50 [4]: 22.5 µM
Structure (SMILES): Cc1c(O)ccc(C(=O)/C=C/c2ccc(Cl)cc2Cl)c1O
GI50 [2]: 21.4 µM
Activity [7]: 16.6%

GI50 [1]: 9.1 µM
GI50 [4]: 24.5 µM
Structure (SMILES): CCCc1c(O)ccc(C(=O)/C=C/c2cc(OC)c(OC)cc2OC)c1O
GI50 [2]: 23 µM
Activity [11]: 13.3%

GI50 [1]: 8 µM
GI50 [4]: 10.5 µM
Structure (SMILES): O=C(/C=C/c1ccc(OCc2ccccc2)cc1)c1ccc(O)cc1O
GI50 [2]: 9 µM
Activity [8]: 15.4%
Activity [9]: Active

GI50 [1]: 7.8 µM
GI50 [4]: 8.2 µM
Structure (SMILES): COc1cc(/C=C/C(=O)c2ccc(O)cc2O)cc(OC)c1OC
Activity [12]: 20%
GI50 [2]: 8.1 µM
Activity [13]: Active

GI50 [1]: 7.3 µM
GI50 [4]: 15.3 µM
Structure (SMILES): O=C(/C=C/c1ccc(F)cc1)c1ccc(O)cc1O
Activity [5]: 11%
GI50 [2]: 14.1 µM
Activity [6]: 23.9%
